High-throughput results deposited in PubChem by several laboratories.
ERa SRC1 pot = enhances coactivator binding to human estrogen receptor alpha. coactivator binding (% of control), % at 25.6 µM. P03372. hit rate 1.3% among 86,000. TR-FRET ERalpha-LBD/SRC-Cy5 coactivator binding, 2 h; 100 = basal binding, no effect; in the data active = activity above about 200%;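 note: binding measured in presence of low estradiol as agonist stimulus; 0% = peptide alone without receptor and 100% = receptor with peptide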
Target sequence (P03372 whole entry, looked up, the tested form may be a part): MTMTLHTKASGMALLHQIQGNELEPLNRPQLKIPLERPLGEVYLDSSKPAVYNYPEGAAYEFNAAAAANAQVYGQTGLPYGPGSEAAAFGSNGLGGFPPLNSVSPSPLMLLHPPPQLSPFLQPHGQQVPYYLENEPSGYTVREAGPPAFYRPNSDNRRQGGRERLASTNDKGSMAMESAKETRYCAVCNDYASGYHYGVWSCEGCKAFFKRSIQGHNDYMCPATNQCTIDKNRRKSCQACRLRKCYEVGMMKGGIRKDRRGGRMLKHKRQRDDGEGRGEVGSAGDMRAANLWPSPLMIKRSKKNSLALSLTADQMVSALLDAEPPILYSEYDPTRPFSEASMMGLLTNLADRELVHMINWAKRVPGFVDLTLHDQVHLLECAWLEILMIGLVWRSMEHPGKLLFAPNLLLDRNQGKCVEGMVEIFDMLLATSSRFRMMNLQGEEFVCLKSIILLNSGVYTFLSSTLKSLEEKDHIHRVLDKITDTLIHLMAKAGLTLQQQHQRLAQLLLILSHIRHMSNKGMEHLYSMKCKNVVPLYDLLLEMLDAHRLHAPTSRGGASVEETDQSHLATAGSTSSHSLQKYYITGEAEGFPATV
ERa coact inh = ER-alpha (human) coactivator binding inhibition; AID 629; TR-FRET ER-alpha LBD / SRC-1 peptide, estradiol-bound; hit rate 1.7% among 86,000; inhibition, % at 25.6 µM; in the data active = inhibition above about 50%;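 note: 0% = receptor plus peptide control and 100% = peptide only without receptor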
SF1 activator = activates the human nuclear receptor SF-1 | hit rate 1.9% among 65,000 | activation, % at 10 µM | Q13285 | CHO-K1 Gal4-SF-1 LBD luciferase reporter; % increase over DMSO SF-1-specific signal;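 active = activation above the mean activation of all tested compounds plus 3 SD, cut at about 50% in these data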
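Material: Transient Gal4-SF-1 LBD reporter, CHO-K1 | Input: 4,000 cells/well | Dosing: One dose, 10 µM compound, 1% DMSO | Incubation: 20 h compound treatment, 37 °C | Detection: SteadyLite luciferase luminescence | Evaluation: Percent activation relative to DMSO median and mock-transfected background | Benchmarks: DMSO-treated SF-1-transfected cells as negative, DMSO-treated mock-transfected cells lacking SF-1 as background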
RORA act = activates the human nuclear receptor RORA; P35398; CHO-K1 Gal4-RORA LBD luciferase reporter, luminescence; percent increase over mock-subtracted basal signal; activation, % at 10 µM; hit rate 1.5% among 65,000; AID 560;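 active = activation above the mean of all tested compounds plus 3 SD, cut at about 49% in these data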;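 note: 0% = DMSO-treated RORA cells and 100% = added signal equal to DMSO minus mock-transfected cells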
BAP1 inh = human BAP1 deubiquitinase inhibition; calls only at 20 µM; recombinant BAP1, Ub-AMC hydrolysis fluorescence kinetic; stronger effect = lower value; hit rate 0.48% among 72,000;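 active = activity remaining at or below 50% of control, provided the compound also passes the data quality filters; inactive = the rest, including low values that fail the filters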;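 note: 100% = DMSO wells rate and 0% = substrate alone blank rate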
ERb coact inh = blocks coactivator binding to human estrogen receptor beta | hit rate 1.3% among 86,000 | TR-FRET ER-beta LBD / SRC1-Cy5 peptide binding; receptor agonist-loaded with 1 µM estradiol | inhibition, % at 25.6 µM | Q92731;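 active = compounds whose percent inhibition of the receptor-coactivator binding signal exceeds about 50% in the single-dose screen, limit read from the data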;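 note: 0% = receptor plus peptide wells without compound and 100% = peptide-only wells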
* marks the source's active call; other numbers are inactive results; [ ] = remark or other dose. Only some compounds are listed: those with a hit (about 5.1% of all), similar ones and a draw of the others.

Cc1cccc(OC(=O)CC2CS(=O)(=O)CC2CC(=O)Oc2cccc(C)c2)c1 (configuration not stated) was read as BAP1 inh inactive.
COc1ccccc1C(=O)Nc1c2c(nn1-c1cccc(C)c1C)CS(=O)(=O)C2 was read as ERa SRC1 pot 410*[fluorescence artefact?], ERa coact inh 32, SF1 activator -5, RORA act -20, BAP1 inh inactive and ERb coact inh -6.
Screening COc1ccc(C(=O)COc2ccccc2N2C(=O)C3C4C=CC(C4)C3C2=O)cc1 (configuration not stated) returned ERa SRC1 pot 59, ERa coact inh 51*[fluorescence artefact?] and ERb coact inh 2.
`N=C1c2ccccc2CN1CC(=O)c1ccc2c(c1)OCCO2` gave BAP1 inh inactive.
CCN1CCN(Cc2ccc(NC(=O)Nc3cccs3)cc2)CC1 was read as ERa SRC1 pot 71, ERa coact inh 40, SF1 activator 22, RORA act 43, BAP1 inh inactive and ERb coact inh 72*[fluorescence artefact?].
Screening CCCCC(=O)OCCN1C(=O)c2cccc3c(N4CCCCC4)ccc(c23)C1=O returned BAP1 inh inactive.
Screening O=C1C2C3C=CC(C3)C2C(=O)N1c1ccc(-c2nc3ccccc3o2)cc1 (configuration not stated) returned ERa SRC1 pot 116, ERa coact inh -14, SF1 activator 41, RORA act 73*, BAP1 inh inactive and ERb coact inh 8.
`CCOC(=O)c1c(NC(=O)CN2C(=O)c3ccccc3C2=O)sc2c1CCC2` gave BAP1 inh inactive.
C=CCNc1nc(NCc2ccccc2)c(C#N)c2c1CN(C)CC2 was read as ERa SRC1 pot 100, ERa coact inh -1, SF1 activator -9, RORA act -15, BAP1 inh inactive and ERb coact inh 3.
Screening COc1cc(OC)cc(C(=O)OCc2cc3ccccc3[nH]c2=O)c1 returned ERa SRC1 pot 499*[fluorescence artefact?], ERa coact inh -12, SF1 activator 7, RORA act 6, BAP1 inh inactive and ERb coact inh 8.
`CN1CCc2c(sc3ncn4nc(-c5ccccc5O)nc4c23)C1` gave ERa SRC1 pot 10, ERa coact inh 94*[fluorescence artefact?], SF1 activator 5, RORA act -7, BAP1 inh inactive and ERb coact inh 77*[fluorescence artefact?].
Screening O=c1c2c3c(sc2n(CCN2CCCC2)c(=O)n1Cc1ccco1)CCCCC3 returned ERa SRC1 pot 115, ERa coact inh -2, SF1 activator 8, RORA act -9, BAP1 inh inactive and ERb coact inh -12.
Screening Cc1onc(-c2ccccc2Cl)c1C(=O)NCc1ccco1 returned ERa SRC1 pot 41, ERa coact inh 86*[fluorescence artefact?], SF1 activator 7, RORA act 7, BAP1 inh inactive and ERb coact inh 54*.
`O=C(c1cc2ccccc2o1)c1nc2c(n1O)CCCCC2` gave ERa SRC1 pot 104, ERa coact inh -5, SF1 activator 44, RORA act 56* and ERb coact inh -10.
`O=C(Nc1ccc(-c2nc3ccccc3[nH]2)cc1)c1ccco1` gave ERa SRC1 pot 114, ERa coact inh 0, SF1 activator 78*, RORA act 34, BAP1 inh inactive and ERb coact inh 2.
For CC(=O)Nc1ccc(C(=O)OCCC(C)C)cc1 the results were ERa SRC1 pot 114, ERa coact inh 3, SF1 activator 27, RORA act 51*, BAP1 inh inactive and ERb coact inh 5.
`O=C(Oc1cccnc1)c1cccnc1` gave BAP1 inh inactive.
Cc1ccc2oc(-c3cc(NC(=O)c4cccc([N+](=O)[O-])c4)ccc3Cl)nc2c1 was read as BAP1 inh inactive.
Screening CCN1C(=O)c2cccc3c(NC(=O)c4ccc(Cc5ccccc5)cc4)ccc1c23 returned BAP1 inh inactive.
For Cc1cc(S(=O)(=O)N(C)CCc2ccccc2)ccc1-n1cnnn1 the results were ERa SRC1 pot 124, ERa coact inh 5, SF1 activator 1, RORA act -4, BAP1 inh inactive and ERb coact inh 1.
`CC1=CS/C(=C(/C#N)C(=O)N2CCCCC2)N1c1ccccc1` gave ERa SRC1 pot 133, ERa coact inh -2, SF1 activator -5, RORA act -13, BAP1 inh inactive and ERb coact inh -2.
O=C(NC1CCCCCC1)c1ccc(N2CCCC2=O)cc1 was read as ERa SRC1 pot 128, ERa coact inh -9, SF1 activator 54*, RORA act 29, BAP1 inh inactive and ERb coact inh -7.
For O=C(Nc1ccc2nc3n(c(=O)c2c1)CCCCC3)c1ccccn1 the results were ERa SRC1 pot 98, ERa coact inh 12, SF1 activator 28, RORA act 54*, BAP1 inh inactive and ERb coact inh -4.
Cc1ccc(S(=O)(=O)NC(C)(C)CN2CCN(C(c3ccccc3)c3ccccc3)CC2)cc1 was read as BAP1 inh inactive.
CN(C)C(=O)CSc1nnc(CCN)o1 was read as ERa SRC1 pot 122, ERa coact inh -5, SF1 activator 3, RORA act -14, BAP1 inh inactive and ERb coact inh -6.
For COc1ccc(OCC(=O)Nc2cccc(OC)c2)cc1 the results were ERa SRC1 pot 125, ERa coact inh -13, SF1 activator -21, RORA act 30, BAP1 inh inactive and ERb coact inh 4.
Screening COc1ccc(C(=O)Nc2ccc(-c3nc4ncccc4o3)cc2)cc1OC returned BAP1 inh inactive.
COc1ccc(CNCC(O)COCc2cccs2)cc1 (configuration not stated) was read as ERa SRC1 pot 86, ERa coact inh -1, SF1 activator -2, RORA act -3, BAP1 inh inactive and ERb coact inh 1.
CCc1cccc2c(C(=O)COC(=O)c3nn(C)c(=O)c4ccccc34)c[nH]c12 was read as ERa SRC1 pot 115, ERa coact inh 2 and ERb coact inh -4.
`CCOc1ccc(Nc2oc(-c3ccccc3Cl)nc2C#N)cc1` gave ERa SRC1 pot 23, ERa coact inh 71* and ERb coact inh 31.
`CCOC(=O)c1c(C)oc2ccc(N(C(=O)c3ccncc3)S(=O)(=O)c3cccc([N+](=O)[O-])c3)cc12` gave BAP1 inh inactive.
Screening CCc1ccccc1NS(=O)(=O)c1ccc2[nH]cc(C(=O)NCc3ccco3)c(=O)c2c1 returned ERa SRC1 pot 277*[fluorescence artefact?], ERa coact inh 38, SF1 activator 6, RORA act -6, BAP1 inh inactive and ERb coact inh 39.
Cc1nn2cc(-c3ccc(N)cc3)nc2s1 was read as SF1 activator 88*, RORA act 22 and BAP1 inh inactive.
